Reference: ChEMBL document CHEMBL3286091, “Novel N-linked aminopiperidine-based gyrase inhibitors with improved hERG and in vivo efficacy against Mycobacterium tuberculosis” (J Med Chem, 2014)
≈ marks a conversion by molar mass, not a printed value. Calls of active or inactive are those of the source. The rule behind the calls is not given here.

Key:
[1] = system: Mycobacterium tuberculosis; assay: Antimycobacterial activity against 2-oxo-1-(2-(4-((3-oxo-3,4-dihydro-2H-pyrido[3,2-b][1,4]oxazin-6-yl)methylamino)piperidin-1-yl)ethyl)-1,2-dihydroquinoline-7-carbonitrile-resistant Mycobacterium tuberculosis harboring DNA gyraseA A74V mutant; assay type: functional
[2] = Ratio of MIC for 5-(((3S,4R)-3-Fluoro-1-(2-(7-methoxy-2-oxo-1,5-naphthyridin-1(2H)-yl)ethyl)piperidin-4-ylamino)methyl)-2-methylnicotinonitrile-resistant Mycobacterium tuberculosis harboring DNA gyraseA D89N mutant to MIC for wild-type Mycobacterium tuberculosis H37Rv ATCC 27294; assay type: functional
[3] = system: Mycobacterium tuberculosis; assay: Antimycobacterial activity against moxifloxacin-resistant Mycobacterium tuberculosis harboring DNA gyraseA G88N mutant; assay type: functional
[4] = system: Mycobacterium tuberculosis; assay: Antimycobacterial activity against 5-(((3S,4R)-3-Fluoro-1-(2-(7-methoxy-2-oxo-1,5-naphthyridin-1(2H)-yl)ethyl)piperidin-4-ylamino)methyl)-2-methylnicotinonitrile-resistant Mycobacterium tuberculosis harboring DNA gyraseA D89N mutant; assay type: functional
[5] = system: Mycobacterium tuberculosis; assay: Antimycobacterial activity against spontaneously resistant mutant of Mycobacterium tuberculosis H37Rv at 10 to 20 times MIC up to 6 to 8 weeks; assay type: functional, organism-based
Procedure, shortened: (§1)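 Single-step selection: mid-log H37Rv culture concentrated 100-fold to ~10^10 cfu/mL and plated in dilutions on 7H11 agar with varying drug concentrations. Drug-free plates were counted after 4 weeks at 37 °C and drug plates after 6−8 weeks. Frequency is the colony count on drug plates divided by viable cfu on drug-free plates.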

[6] = system: Mycobacterium tuberculosis; assay: Antimycobacterial activity against spontaneously resistant mutant of Mycobacterium tuberculosis H37Rv at 8 times MIC up to 6 to 8 weeks; assay type: functional, organism-based; procedure, shortened: as §1
[7] = Ratio of MIC for 2-oxo-1-(2-(4-((3-oxo-3,4-dihydro-2H-pyrido[3,2-b][1,4]oxazin-6-yl)methylamino)piperidin-1-yl)ethyl)-1,2-dihydroquinoline-7-carbonitrile-resistant Mycobacterium tuberculosis harboring DNA gyraseA A74V mutant to MIC for wild-type Mycobacterium tuberculosis H37Rv ATCC 27294; assay type: functional

Question: What does the source list for `CC1COc2c(N3CCN(C)CC3)c(F)cc3c(=O)c(C(=O)O)cn1c23` (centres undefined) [OFLOXACIN]?
Answer: MIC [1]: 1 µg/mL (≈ 2.77 µM); Ratio [2]: 8; MIC [3]: 16 µg/mL (≈ 44.3 µM); MIC [4]: 4 µg/mL (≈ 11.1 µM)

Question: Which results are given for `COc1c(N2C[C@@H]3CCCN[C@@H]3C2)c(F)cc2c(=O)c(C(=O)O)cn(C3CC3)c12` [MOXIFLOXACIN]?
Answer: MIC [1]: 0.06 µg/mL (≈ 0.149 µM); Activity [5]: inactive; MIC [3]: 4 µg/mL (≈ 9.96 µM); MIC [4]: 1 µg/mL (≈ 2.49 µM)

Question: With `N#Cc1ccc2ccc(=O)n(CCN3CCC(NCc4ccc5c(n4)NC(=O)CO5)CC3)c2c1` as the compound, how does the Activity [6] read?
Answer: inactive

Question: What about the MIC [1] of the same compound?
Answer: 2 µg/mL (≈ 4.36 µM)

Question: And the Ratio [7]?
Answer: > 16

Question: What about the Ratio [2] of the same compound?
Answer: > 16

Question: What about the MIC [3] of the same compound?
Answer: 0.03 µg/mL (≈ 0.0654 µM)

Question: And the MIC [4]?
Answer: >2 µg/mL

Question: With `Cc1ncc(CNC2CCN(CCn3c(=O)ccc4ccc(C#N)cc43)CC2)cc1C#N` as the compound, how does the MIC [1] read?
Answer: >2 µg/mL

Question: What about the Ratio [7] of the same compound?
Answer: > 16

Question: What about the Ratio [2] of the same compound?
Answer: > 16

Question: What about the MIC [3] of the same compound?
Answer: 0.06 µg/mL (≈ 0.141 µM)

Question: What about the MIC [4] of the same compound?
Answer: >2 µg/mL

Question: For `CO[C@H]1/C=C/O[C@@]2(C)Oc3c(C)c(O)c4c(O)c(c(/C=N/N5CCN(C)CC5)c(O)c4c3C2=O)NC(=O)/C(C)=C\C=C\[C@H](C)[C@H](O)[C@@H](C)[C@@H](O)[C@@H](C)[C@H](OC(C)=O)[C@@H]1C` [RIFAMPIN], which MIC [1] is on record?
Answer: 0.008 µg/mL (≈ 0.00972 µM)

Question: And the MIC [3]?
Answer: 0.008 µg/mL (≈ 0.00972 µM)

Question: What about the MIC [4] of the same compound?
Answer: 0.015 µg/mL (≈ 0.0182 µM)

Question: What does the source list for `COc1cnc2ccc(=O)n(CCN3CC[C@@H](NCc4cnc(C)c(C#N)c4)[C@@H](F)C3)c2c1`?
Answer: MIC [1]: 1 µg/mL (≈ 2.22 µM); Ratio [7]: > 16; Activity [5]: inactive; Ratio [2]: > 16; MIC [3]: 0.03 µg/mL (≈ 0.0666 µM); MIC [4]: >1 µg/mL

Question: For `NNC(=O)c1ccncc1` [ISONIAZID], which MIC [1] is on record?
Answer: 0.06 µg/mL (≈ 0.438 µM)

Question: And the MIC [3]?
Answer: 0.06 µg/mL (≈ 0.438 µM)

Question: And the MIC [4]?
Answer: 0.03 µg/mL (≈ 0.219 µM)

Question: With `O=C1COc2ccc(CN[C@H]3CCN(CCn4c(=O)ccc5ncc(F)cc54)C[C@H]3F)nc2N1` as the compound, how does the MIC [1] read?
Answer: >2 µg/mL

Question: And the MIC [3]?
Answer: 0.06 µg/mL (≈ 0.128 µM)

Question: And the MIC [4]?
Answer: >2 µg/mL

Question: For `O=C(O)c1cn(C2CC2)c2cc(N3CCNCC3)c(F)cc2c1=O` [CIPROFLOXACIN], which Activity [6] is on record?
Answer: inactive

Question: And the MIC [1]?
Answer: 0.25 µg/mL (≈ 0.754 µM)

Question: What about the Ratio [2] of the same compound?
Answer: 16

Question: What about the MIC [3] of the same compound?
Answer: 8 µg/mL (≈ 24.1 µM)

Question: What about the MIC [4] of the same compound?
Answer: 4 µg/mL (≈ 12.1 µM)
